Assay results published in article PMC6585844 (Clinical Pharmacology in Drug Development, 2018).
Read-outs that look alike come from different tables or passages of the source.

Assays:
[1] = format: in vivo, human; conditions: for AUC0‐t, mean ± SD: fasted, plasma to 48 h
How it was run: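 Healthy adults, cohorts A–E (n = 6 each), single oral tablet dose (25–400 mg) with 8 oz water after ≥10 h fast plus 4 h more. Potassium-EDTA plasma sampled predose and 0.5–48 h, stored −70°C ≤62 days, solid-supported liquid-liquid extraction. AUC0-t by trapezoidal method; AUC0-∞ = AUC0-t + Clast/λ. BQL values taken as zero. Power-model dose proportionality with 95% CI.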

Multiple‐dose = format: in vivo, human; conditions: for AUCτ, mean ± SD: after last of 9 multiple doses; for Cmax / Tmax: human, plasma, oral
How it was run: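 After the single dose, the same subjects took the assigned dose twice daily, 9 doses, with only a morning dose on the final day. Morning doses were fasted; evening doses were taken without regard to meals. Plasma was sampled predose on days 3–7 (A–D) or 4–8 (E), then 0.5–12 h postdose. AUCτ by trapezoidal method; fluctuation 100*(Cmax−Cmin)/Cavg; accumulation as AUCτ/AUC0-t.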

Safety/tolerability = format: in vivo, human
How it was run: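 Open-label oral dose escalation. Cohorts A–E received 10 doses (1 single, then 9 twice daily). Cohort F (n = 6) took titrated twice-daily doses of 100–800 mg/day on days 1–14, up to 28 doses, and was assessed for safety only. Vital signs were taken at screening, baseline and each study day, with a 12-lead ECG at screening. AEs were recorded when reported.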

[2] = Cohort A 25 mg single oral dose (n = 6)
[3] = Cohort B 50 mg single oral dose (n = 6)
[4] = Cohort C 100 mg single oral dose (n = 6)
[5] = Cohort D 200 mg single oral dose (n = 6)
[6] = Cohort E 400 mg single oral dose (n = 6)
[7] = Cohort A (n = 6): 1 × 25 mg then 9 × 25 mg BID
[8] = Cohort B (n = 6): 1 × 50 mg then 9 × 50 mg BID

## NS(=O)(=O)c1cc(Cl)c(Cl)c(S(N)(=O)=O)c1 [dichlorphenamide]
[1]; [2]
  AUC0‐∞, mean ± SD: 5908 ± 3959 ng˙h/mL
  AUC0‐t, mean ± SD: 2327 ± 731 ng˙;h/mL
[1]; [3]
  AUC0‐∞, mean ± SD: 14,734 ± 4555 ng˙h/mL
  AUC0‐t, mean ± SD: 7897 ± 2055 ng˙;h/mL
[1]; [4]
  AUC0‐∞, mean ± SD: 28,901 ± 13,317 ng˙h/mL
  AUC0‐t, mean ± SD: 19,119 ± 7317 ng˙;h/mL
[1]; [5]
  AUC0‐∞, mean ± SD: 66,456 ± 26,211 ng˙h/mL
  AUC0‐t, mean ± SD: 38,132 ± 8249 ng˙;h/mL
[1]; [6]
  AUC0‐∞, mean ± SD: 142,007 ± 16,279 ng˙h/mL
  AUC0‐t, mean ± SD: 88,243 ± 12,616 ng˙;h/mL
[1]; human, plasma, oral
  half-life: 32 to 68 h
[1]; human, plasma, oral, Median Tmax, range across doses, single doses 25–400 mg
  Tmax: 1.5 to 3 h
[1]; human, plasma, po, 25 mg
  Cmax: 298 ± 77 ng/mL
  half-life: 68.4 ± 35 h
[1]; human, plasma, po, 50 mg
  Cmax: 709 ± 490 ng/mL
  half-life: 51.4 ± 24 h
[1]; human, plasma, po, 100 mg
  Cmax: 1510 ± 909 ng/mL
  half-life: 31.9 ± 11 h
[1]; human, plasma, po, 200 mg
  Cmax: 3030 ± 1210 ng/mL
  half-life: 41 ± 17 h
[1]; human, plasma, po, 400 mg
  Cmax: 6320 ± 1280 ng/mL
  half-life: 38.6 ± 8 h
[1]; single doses 25–400 mg
  Slope for LnAUC0‐t (dose proportionality, power model), with 95%CI: 1.29 (95%CI, 1.18‐1.40)
  Slope for LnCmax (dose proportionality, power model), with 95%CI: 1.11 (95%CI, 0.97‐1.26)
Multiple‐dose; Cohort A 25 mg BID (n = 5)
  Cavg, mean ± SD: 837 ± 274 ng/mL
  AUCτ, mean ± SD: 10,038 ± 3283 ng˙h/mL
Multiple‐dose; Cohort B 50 mg BID (n = 6)
  Cavg, mean ± SD: 1527 ± 549 ng/mL
  AUCτ, mean ± SD: 18,329 ± 6593 ng˙h/mL
Multiple‐dose; Cohort C 100 mg BID (n = 6)
  Cavg, mean ± SD: 3122 ± 1108 ng/mL
  AUCτ, mean ± SD: 37,468 ± 13,298 ng˙h/mL
Multiple‐dose; Cohort D 200 mg BID (n = 5)
  Cavg, mean ± SD: 7080 ± 2854 ng/mL
  AUCτ, mean ± SD: 84,960 ± 34,245 ng˙h/mL
Multiple‐dose; Cohort E 400 mg BID (n = 3)
  Cavg, mean ± SD: 17,298 ± 5219 ng/mL
  AUCτ, mean ± SD: 207,577 ± 62,626 ng˙h/mL
Multiple‐dose; 25 mg
  Cmax: 1150 ± 239 ng/mL
  Tmax: 2 h
Multiple‐dose; 50 mg
  Cmax: 2220 ± 959 ng/mL
  Tmax: 3 h
Multiple‐dose; 100 mg
  Cmax: 4870 ± 1890 ng/mL
  Tmax: 1.5 h
Multiple‐dose; 200 mg
  Cmax: 10700 ng/mL
  Tmax: 2 h
Multiple‐dose; 400 mg
  Cmax: 26600 ng/mL
  Tmax: 1 h
Multiple‐dose; multiple doses 25–400 mg BID
  Slope for LnAUCτ (dose proportionality, power model), with 95%CI: 1.09 (95%CI, 0.92–1.26)
  Slope for LnCmax (dose proportionality, power model), with 95%CI: 1.13 (95%CI, 0.95–1.31)
Multiple‐dose; multiple‐ versus single‐dose phase
  Accumulation ratios of AUCτ/AUC0‐t: greater than 1
Safety/tolerability; 800 mg total daily dose, short‐term study
  Tolerability for extended use: intolerable for extended use
Safety/tolerability; [7]
  Blood potassium decreased, TEAE of any severity, subjects: 0
  Dizziness, TEAE of any severity, subjects: 0
  Dysgeusia, TEAE of any severity, subjects: 0
  Dyspnea, TEAE of any severity, subjects: 0
  Oral paresthesia, TEAE of any severity, subjects: 0
  Paresthesia, TEAE of any severity, subjects: 0
  Subjects discontinuing due to TEAE: 0 n (%)
  Subjects reporting at least 1 TEAE: 1 (16.7) n (%)
  Subjects reporting at least 1 serious TEAE: 0 n (%)
  Total TEAEs reported: 1
  Treatment‐related AEs reported: 0
Safety/tolerability; [8]
  Blood potassium decreased, TEAE of any severity, subjects: 0
  Dizziness, TEAE of any severity, subjects: 0
  Dysgeusia, TEAE of any severity, subjects: 0
  Dyspnea, TEAE of any severity, subjects: 0
  Oral paresthesia, TEAE of any severity, subjects: 0
  Paresthesia, TEAE of any severity, subjects: 0
